The values that follow come from ChEMBL document CHEMBL1125497, “Synthesis and anticonvulsant activity of enaminones” (J Med Chem, 1992).

A short description of series [1]: Antiepileptic activity in male CF1 mice 4 hr after oral administration measured in maximum electroshock seizure(MES) test at a dose of 50 mg/kg (no. of animals treated /protected); activity value is 2/4. It counts as functional, Mus musculus.
The nature of series [2]: Oral dose producing neurotoxic effects in 50% of rats. It counts as ADME, organism-based. Conditions: rat, in vivo. The method in brief:
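Phase VI screen in male Sprague-Dawley rats dosed orally. MES protection and rotorod toxicity were scored as animals responding over animals tested at 0.25, 0.5, 1, 2 and 4 h.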

Series [3] relates to Rattus norvegicus. Briefly: Average seizure score for the rat cornea 0.5 hr after peroral administration of 0 mg/kg of compound. It counts as functional. Conditions: route oral. The method in brief:
(§1)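 Sprague-Dawley rats (85–95 g initial) were kindled with 4 s, 8 mA corneal stimulations (butacaine anesthesia) to 10 consecutive stage 5 seizures. After a vehicle shock and a 2-day shock-free period, test drug was given ip or po and a single shock applied at time of peak effect. Seizures were scored on a modified Racine 0–5 scale. ED50 is the dose reducing severity by 50% (Litchfield–Wilcoxon).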

Series [4] can be described thus: Antiepileptic activity in male CF1 mice 30 min after administration measured in subcutaneous pentylenetetrazole (scMet) test at a dose of 300 mg/kg (no. of animals treated /protected); activity value is 0/1. It counts as functional, Mus musculus.
Series [5] in a line: Antiepileptic activity in male CF1 mice 4 hr after administration measured in maximum electroshock seizure(MES) test at a dose of 300 mg/kg. Format: functional, Mus musculus.
The nature of series [6]: Antiepileptic activity in male CF1 mice 4 hr after administration measured in subcutaneous pentylenetetrazole (scMet) test at a dose of 300 mg/kg (no. of animals treated /protected); activity value is 0/1. It counts as functional, Mus musculus.
A short description of series [7]: Antiepileptic activity in male CF1 mice 4 hr after administration measured in maximum electroshock seizure(MES) test at a dose of 100 mg/kg (no. of animals treated /protected); activity value is 0/3. It counts as functional, Mus musculus.
Series [8] can be described thus: Time of peak anticonvulsant effect in CF1 mice. Format: functional, Mus musculus. The method in brief:
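Male CF1 mice (ca. 24–34 g), compound in 0.5% methylcellulose suspension given ip or po; time (h) at which MES protection (against tonic hind limb extension) peaked was recorded and used for ED50 determination.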

Series [9] is described as follows: Antiepileptic activity in male CF1 mice 4 hr after administration measured in neurological toxicity (Tox) test at a dose of 300 mg/kg (no. of animals treated /protected); activity value is 0/2. It counts as functional, Mus musculus.
Series [10] concerns Rattus norvegicus. Briefly: Dose reducing the seizure severity in rat cornea 0.5 hr after peroral administration. Format: ADME, organism-based. Conditions: po. In short, it runs like this:
as §1

Series [11] is described as follows: Antiepileptic activity in male CF1 mice 30 min after administration measured in maximum electroshock seizure(MES) test at a dose of 300 mg/kg (no. of animals treated /protected); activity value is 1/1. Format: functional, Mus musculus.
Series [12] in a line: Protective index was measured as TD50/MES ED50 in mice on po administration. It counts as ADME, organism-based. Conditions: mouse, in vivo, read-out: PI. The method in brief:
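Male CF1 mice (ca. 24–34 g) dosed orally with 0.5% methylcellulose suspension. MES ED50 (protection of 50% from tonic hind limb extension) and rotorod TD50, each determined at time of peak effect by Litchfield and Wilcoxon. PI = TD50/MES ED50.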

A short description of series [13]: Protective index was measured as TD50/ED50. It counts as ADME. To be noted: read-out: PI.
Series [14] is described as follows: Antiepileptic activity in male CF1 mice 30 min after administration measured in subcutaneous pentylenetetrazole (scMet) test at a dose of 100 mg/kg (no. of animals treated /protected); activity value is 0/1. Format: functional, Mus musculus.
Series [15] relates to Rattus norvegicus. Briefly: Average seizure score for the rat cornea 0.5 hr after peroral administration of 50 mg/kg of compound. To be noted: route oral. Format: functional. The method in brief: as §1
Series [16] in a line: Time of peak neurotoxic effect in CF1 mice. Format: ADME. Conditions: mouse, in vivo. The method in brief: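 Male CF1 mice (ca. 24–34 g), compound ip in 0.5% methylcellulose suspension; neurological deficit assessed by rotorod test, time (h) of peak neurotoxic effect recorded for TD50 determination.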
Series [17] in a line: Dose protecting 50% of the mice from tonic hind limb extension at the time of […] after ip administration. Conditions: Mus musculus, Hindlimb. It counts as functional. In short, it runs like this: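 Phase II quantification in CF1 male mice (ca. 24–34 g), dosing ip or po in 0.5% methylcellulose suspension. ED50 is protection from tonic hind limb extension in MES. TD50 is rotorod neurotoxicity. Both were read at time of peak effect and derived by Litchfield–Wilcoxon with 95% confidence limits.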

Series [18] can be described thus: Antiepileptic activity in male CF1 mice 30 min after administration measured in neurological toxicity (Tox) test at a dose of 300 mg/kg (no. of animals treated /protected); activity value is 3/4. Format: functional, Mus musculus.
For series [19], the system named is Rattus norvegicus. Briefly: Per oral dose (0 mg/Kg) reducing rat corneal kindling 0.5 hr after administration. It counts as functional. The method in brief:
as §1

Series [20] deals with Rattus norvegicus. Briefly: Per oral dose (50 mg/Kg) reducing rat corneal kindling 0.5 hr after administration. It counts as functional. The method in brief:
as §1

The nature of series [21]: Dose at which anticonvulsant activity was observed in mice. Format: functional, Mus musculus.
The nature of series [22]: Antiepileptic activity in male CF1 mice 0.5 hr after oral administration measured in maximum electroshock seizure(MES) test at a dose of 6 mg/kg (no. of animals treated /protected); activity value is 3/4. Format: functional, Mus musculus.
The nature of series [23]: Antiepileptic activity in male CF1 mice 0.25 hr after oral administration measured in maximum electroshock seizure(MES) test at a dose of 10 mg/kg (no. of animals treated /protected); activity value is 3/4. Format: functional, Mus musculus.
The nature of series [24]: Antiepileptic activity in male CF1 mice 1.00 hours after oral administration measured in neurological toxicity (Tox) test at a dose of 6 mg/kg (no. of animals treated /protected); activity value is 0/4. Format: functional, Mus musculus.
A short description of series [25]: Antiepileptic activity in male CF1 mice 30 min after administration measured in neurological toxicity (Tox) test at a dose of 100 mg/kg (no. of animals treated /protected); activity value is 1/8. Format: functional, Mus musculus.
Series [26] can be described thus: Antiepileptic activity in male CF1 mice 4 hr after oral administration measured in neurological toxicity (Tox) test at a dose of 10 mg/kg (no. of animals treated /protected); activity value is 0/4. Format: functional, Mus musculus.
The nature of series [27]: Antiepileptic activity in male CF1 mice 0.25 hr after oral administration measured in neurological toxicity (Tox) test at a dose of 10 mg/kg (no. of animals treated /protected); activity value is 0/4. It counts as functional, Mus musculus.
Series [28] is described as follows: Antiepileptic activity in male CF1 mice 1 hr after oral administration measured in maximum electroshock seizure(MES) test at a dose of 6 mg/kg (no. of animals treated /protected); activity value is 1/4. Format: functional, Mus musculus.
Series [29] concerns Rattus norvegicus. Briefly: Average seizure score for the rat cornea 0.5 hr after peroral administration of 30 mg/kg of compound. It counts as functional. Conditions: route oral. The method in brief:
as §1

Series [30] can be described thus: Antiepileptic activity in male CF1 mice 0.50 hours after oral administration measured in neurological toxicity (Tox) test at a dose of 6 mg/kg (no. of animals treated /protected); activity value is 0/4. Format: functional, Mus musculus.
Series [31] can be described thus: Antiepileptic activity in male CF1 mice 4 hr after administration measured in neurological toxicity (Tox) test at a dose of 100 mg/kg (no. of animals treated /protected); activity value is 0/4. It counts as functional, Mus musculus.

Bounds are passed on as bounds.

The term TD50 denotes the 50% point of the dose-response relation for the toxic effect studied. Low readings indicate greater toxicity, high ones lower toxicity. The term ED50 denotes the midpoint of the dose-response relation. Higher therefore signals weaker potency. Take `COC(=O)C1C(=O)C=C(NCc2ccccc2)CC1C` (configuration not stated): the Activity is 2 in [1]; 0 in [4]; 0.1 in series [5]; 0 in series [6]; 0 in series [7]; 0 in [9]. The Activity in [11] is 1; in series [14], 0; in series [18] it was 3. The TD50 in [2] was greater than 500 mg/kg. Further, the Average seizure score is 5 in series [3] and 3.6 in series [15]. In addition, the results for the TPE in [8] and in series [16] were 0.5 and 1, respectively. Further, the ED50 in [10] (Rattus norvegicus, Cornea) was determined as 78.3 mg/kg; in series [17], 42 mg/kg. Besides, the selectivity ratio was greater than 3.1 in [12] and 7.7 in series [13]. Moreover, the Reduction is on record as 0% in series [19] and 29% in series [20]. Besides, the Dose result in series [21] is “<=100 mg kg-1”.
In the case of `COC(=O)C1C(=O)C=C(Nc2ccc(Cl)cc2)CC1C` (configuration not stated), the TD50 in series [2] is greater than 380 mg/kg. Further, the Average seizure score is listed as 4.9 in series [3], 1.7 in series [15] and 3 in [29]. The Activity in series [4] is given as 0; in series [6], 0; in series [7] it was 0; in series [9], 0; in [22], 3; in [23] it was 3. Moreover, the Activity in series [11] was found to be 1; in series [24], 0; in series [25], 1; in series [14], 0; in series [26], 0; in series [27] it was 0. Further, the values for the Activity in series [28], in [30] and in series [31] were 1, 0 and 0, respectively. In addition, the figures for the TPE in series [8] and in [16] were 0.5 and 2, respectively. In [10] (rat, in vivo), the ED50 is 34.2 mg/kg. The selectivity ratio in [13] worked out at 9.7. The Reduction is listed as 0% in series [19] and 67% in [20]. Moreover, the Dose result in series [21] is reported as “<=100 mg kg-1”.
